Assay results as given in ChEMBL document CHEMBL1926597, “Isoflavonoids and coumarins from Glycyrrhiza uralensis: antibacterial activity against oral pathogens and conversion of isoflavans into isoflavan-quinones during purification” (J Nat Prod, 2011).
Calls of active or inactive are those of the source. The calls are words filed in the database; no cut-off is given here.

Columns and labels:
Streptococcus sobrinus [1] = test: Antibacterial activity against Streptococcus sobrinus ATCC 33478 assessed as growth inhibition at 0.00625 to 2.5 ug/ml after 24 hrs by microplate dilution assay; assay type: functional, organism-based
Prevotella intermedia [2] = test: Antibacterial activity against Prevotella intermedia ATCC 25611 assessed as growth inhibition at 0.00625 to 2.5 ug/ml ug/ml after 24 hrs by microplate dilution assay; assay type: functional, organism-based
In short: (§1)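 Todd Hewitt broth with hemin (10 μg/mL) and vitamin K (1 μg/mL). 24-h cultures were diluted to OD660 0.2 and mixed 1:1 with serial dilutions in broth (compounds 10 to 1.25 μg/mL; penicillin G 2.5 to 0.00625 μg/mL). Plates were incubated 24 h at 37 °C anaerobically (N2–H2–CO2 75:10:15), then OD660 was read against no-compound control wells. Triplicates were given as mean ± SD; Student's t test was applied when inhibition was ≥20%.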

Fusobacterium nucleatum [3] = test: Antibacterial activity against Fusobacterium nucleatum ATCC 25586 assessed as growth inhibition at 0.00625 to 2.5 ug/ml ug/ml after 24 hrs by microplate dilution assay; assay type: functional, organism-based; in short: as §1
Porphyromonas gingivalis [4] = test: Antibacterial activity against Porphyromonas gingivalis ATCC 33277 assessed as growth inhibition at 0.00625 to 2.5 ug/ml ug/ml after 24 hrs by microplate dilution assay; assay type: functional; in short: as §1
Streptococcus mutans [5] = test: Antibacterial activity against Streptococcus mutans ATCC 25175 assessed as growth inhibition at 0.00625 to 2.5 ug/ml after 24 hrs by microplate dilution assay; assay type: functional, organism-based
Streptococcus sobrinus [6] = test: Antibacterial activity against Streptococcus sobrinus ATCC 33478 assessed as growth inhibition at 1.25 to 10 ug/ml after 24 hrs by microplate dilution assay; assay type: functional, organism-based
Prevotella intermedia [7] = test: Antibacterial activity against Prevotella intermedia ATCC 25611 assessed as growth inhibition at 1.25 to 10 ug/ml after 24 hrs by microplate dilution assay; assay type: functional, organism-based; in short: as §1
Streptococcus mutans [8] = test: Antibacterial activity against Streptococcus mutans ATCC 25175 assessed as growth inhibition at 1.25 to 10 ug/ml after 24 hrs by microplate dilution assay; assay type: functional, organism-based
Fusobacterium nucleatum [9] = test: Antibacterial activity against Fusobacterium nucleatum ATCC 25586 assessed as growth inhibition at 1.25 to 10 ug/ml after 24 hrs by microplate dilution assay; assay type: functional, organism-based; in short: as §1
Porphyromonas gingivalis [10] = test: Antibacterial activity against Porphyromonas gingivalis ATCC 33277 assessed as growth inhibition at 1.25 to 10 ug/ml after 24 hrs by microplate dilution assay; assay type: functional; in short: as §1
Streptococcus mutans [11] = test: Antibacterial activity against Streptococcus mutans ATCC 25175 assessed as growth inhibition at 10 ug/ml after 24 hrs by microplate dilution assay; assay type: functional, organism-based
Streptococcus sobrinus [12] = test: Antibacterial activity against Streptococcus sobrinus ATCC 33478 assessed as growth inhibition at 10 ug/ml after 24 hrs by microplate dilution assay; assay type: functional, organism-based

| Compound | growth inhibition (GI) (Streptococcus sobrinus [6]) | growth inhibition (GI) (Prevotella intermedia [7]) | growth inhibition (GI) (Streptococcus mutans [8]) | other results |
| --- | --- | --- | --- | --- |
| CC1(C)S[C@@H]2[C@H](NC(=O)Cc3ccccc3)C(=O)N2[C@H]1C(=O)O | – | – | – | growth inhibition (GI) (Streptococcus sobrinus [1]): Active; growth inhibition (GI) (Prevotella intermedia [2]): Active; growth inhibition (GI) (Fusobacterium nucleatum [3]): Active; growth inhibition (GI) (Porphyromonas gingivalis [4]): Active; growth inhibition (GI) (Streptococcus mutans [5]): Active |
| COc1cc2c(c(OC)c1CC=C(C)C)C[C@H](c1ccc(O)cc1O)CO2 | inactive | Active | inactive | – |
| CC(C)=CCc1cc(-c2coc3cc(O)cc(O)c3c2=O)c(O)cc1O | inactive | Active | inactive | – |
| COc1cc2c(c(OC)c1CC=C(C)C)C[C@H](C1=CC(=O)C(O)=C(CC=C(C)C)C1=O)CO2 | inactive | Active | inactive | – |
| COc1cc2oc(=O)c(-c3ccc(O)cc3O)cc2c(OC)c1CC=C(C)C | inactive | Active | inactive | – |
| COc1c(CC=C(C)C)c(O)cc2oc(=O)c(-c3ccc(O)cc3O)cc12 | inactive | Active | inactive | – |
| COc1c(CC=C(C)C)c(O)cc2c1C[C@H](c1ccc(O)c(CC=C(C)C)c1O)CO2 | – | Active | – | growth inhibition (GI) (Fusobacterium nucleatum [9]): Active; growth inhibition (GI) (Porphyromonas gingivalis [10]): Active; growth inhibition (GI) (Streptococcus mutans [11]): Active; growth inhibition (GI) (Streptococcus sobrinus [12]): Active |
